LANA-H2A inh – blocks KSHV LANA binding to histone H2A/H2B | cell-free LANA-H2A/H2B peptide, fluorescence polarization | inhibition, % (no concentration beside the values) | hit rate 0.6% among 320,000; in the data active means inhibition mostly above about 10%, no sharp cut-off; inactive means mostly below about 6.7%
HDAC3 inhib – inhibitors of human histone deacetylase 3. O15379. recombinant HDAC3, fluorogenic peptide/trypsin coupled, fluorescence. inhibition, % at 8.3 µM. hit rate 0.15% among 320,000; in the data active means inhibition above about 26%, passing the limit was not always enough; inconclusive means no clear call, values can overlap the other calls
Target sequence (O15379 whole entry, looked up): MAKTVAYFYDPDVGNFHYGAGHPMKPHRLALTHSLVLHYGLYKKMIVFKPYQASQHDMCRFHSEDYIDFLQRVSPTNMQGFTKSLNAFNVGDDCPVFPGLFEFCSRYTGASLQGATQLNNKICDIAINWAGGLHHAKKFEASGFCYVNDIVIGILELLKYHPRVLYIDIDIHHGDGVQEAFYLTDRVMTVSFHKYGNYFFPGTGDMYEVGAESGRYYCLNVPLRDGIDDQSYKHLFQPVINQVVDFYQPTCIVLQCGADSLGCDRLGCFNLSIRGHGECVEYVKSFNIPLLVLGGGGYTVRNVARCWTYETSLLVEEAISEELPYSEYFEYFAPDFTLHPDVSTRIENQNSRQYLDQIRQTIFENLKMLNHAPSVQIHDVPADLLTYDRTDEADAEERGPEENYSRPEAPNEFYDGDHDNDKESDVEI
Runt-SMMHC FRET – blocks binding of human RUNX1 Runt domain to CBFb-SMMHC; Q01196+Q13951; Cerulean-Runt/Venus-CBFb-SMMHC FRET ratio 530/480, 1 h; inhibition, % at 20 µM; hit rate 0.74% among 220,000; AID 1434;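 active means mean inhibition across duplicate retests at 20 µM reaching about 50%, limit read from the data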;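 further: 0% = DMSO wells and 100% = wells with excess untagged CBFb-SMMHC; inhibitors lower the FRET ratio by blocking Runt binding to CBFb-SMMHC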
Runt-CBFb FRET – Runt domain-CBFb interaction inhibition | Q01196+Q13951 | Cerulean-Runt/Venus-CBFb FRET ratio 530/480, 1 h | inhibition, % at 20 µM | hit rate 0.46% among 220,000;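 active means inhibition over about 50% at 20 µM in the single-dose screen, limit read from the data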;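 further: 0% = DMSO wells and 100% = excess unlabeled CBFb competitor control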
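test system = Cerulean-Runt domain fusion protein, energy donor | probe or stimulus = Venus-CBFb binding partner, 100 nM | incubation = two 1 h room-temperature incubations shielded from light | detection = fluorescence energy transfer, 422 nm excitation, 530/480 nm emission | measure = loss of energy transfer signal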
RanGTP-Impb inh – inhibitors of RanGTP-importin-beta interaction, primary screen, biochemical, FRET, CFP-Ran, YFP-importin-beta, homogeneous; cell-free CFP-Ran/YFP-importin-beta FRET ratio; inhibition, % (no concentration beside the values); hit rate 1.1% among 300,000; AID 2216;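 active means more than half of the replicate wells show a fall in the fluorescence ratio signal beyond about 16%, limit read from the data, passing the limit was not always enough; inconclusive means exactly half of the replicate wells pass the set limit; inactive means fewer than half of replicates pass the limit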;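 further: 0% = DMSO wells and 100% = Ran loaded with GDP instead of GTP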
CaV13 FRET inh – Primary screen for inhibitors of IQ motif and Ca2+-dependent inactivation inhibitor domain binding in CACNA1D, Förster resonance energy transfer in living cells, …; HEK cells, CFP/YFP FRET ICDI-IQ, plate reader, 10 min; percent FRET-ratio fall versus neutral wells; inhibition, % at 12.3 µM; hit rate 0.098% among 340,000; AID 743397;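 active means mean replicate inhibition of at least 30% and at least 1% of replicates passing that level; inconclusive means only one of the two criteria is met; inactive means neither criterion is met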;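 further: 0% = median of the neutral control wells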
* marks the source's active call; other numbers are inactive results; i = inactive; ? = inconclusive; / = not tested or not shown; + = active, no number. This is a sample that favours compounds with a hit; in the whole collection about 1.9% have one here.

SMILES	LANA-H2A inh	HDAC3 inhib	Runt-SMMHC FRET	Runt-CBFb FRET	RanGTP-Impb inh	CaV13 FRET inh
COc1ccc(-n2nc(C(=O)NCC3CCCO3)c3ccccc3c2=O)cc1 (stereo not given)	-6	-6	/	/	5	-7
Nc1nnc(SCC(=O)Nc2cc(S(=O)(=O)N3CCOCC3)ccc2Cl)s1	4	6	-7	0	-3	-5
CCOc1ccc(/C=C/C(=O)c2c(O)cc(C)oc2=O)cc1	-3	5	/	/	-2	-3
Cc1cccc(C)c1NC(=O)COC(=O)c1c2c(nc3ccccc13)/C(=C\c1ccc3c(c1)OCO3)CCC2	63*	4	73	-184	/	-26
COc1ccc2nc3ccccc3[n+]([O-])c2c1	/	/	/	/	/	-17
C=CCc1c(O)c(CC)cc2c(C)cc(=O)oc12	5	-316	80*	47	62*	+
CCCCn1c(N)c(N(CCOC)C(=O)CN2C(=O)c3ccccc3C2=O)c(=O)[nH]c1=O	5	-1	/	/	6	-3
CCn1c(O)c(/C=C2\C=NN=C2c2ccc(C)cc2)sc1=S	2	-4	-18	-13	-2	-3
CC(=O)N(C1=C(Cl)C(=O)c2ccccc2C1=O)C1CCCCC1	-1	?	70*	33	4	16
CC(C)CN(Cc1c(O)ccc2c3c(c(=O)oc12)CCC3)CC(C)C	9	-8	100*	39	1	-6
COC(=O)C1CCN(c2cc(=O)n(Cc3ccc(F)cc3)c(=O)[nH]2)CC1	-9	0	-3	-1	59*	-7
COc1ccc(C2=CC(=O)C[C@H](c3ccc(OC)cc3)C2)cc1	5	1	/	/	/	-4
CC1=NN(C(=O)COc2ccc(C)c(C)c2)C(O)(c2ccccc2)C1 (stereo not given)	-3	-1	1	1	22*	-3
COCCCn1c(Cc2ccccc2)nnc1SCC(=O)N1CCCCC1	79*	3	1	-1	2	/
CCN1C(=O)[C@H]2[C@@H](c3ccc(C)cc3)N[C@]3(CCCN(CC4CCCCC4)C3=O)[C@H]2C1=O	/	/	/	/	/	-10
COCCn1c(CCC(=O)O)ccc1-c1cccs1	0	-4	55*	31	6	-5
CCOc1ccc(NC(=O)/C(C#N)=C/c2cn(CC(=O)O)c3ccccc23)cc1	-1	1	/	/	3	-5
Cc1cc(C)cc(NC(=O)COC(=O)c2ccc3c(c2)OCCO3)c1	12*	4	/	/	/	-5
C/C(CC(=O)Nc1ccc(C)c(Cl)c1)=N\NC(=O)C1CCCCC1	0	8	/	/	6	-5
COc1ccc(C2C(C(=O)c3sc(C)nc3C)=C(O)C(=O)N2CCCn2ccnc2)cc1OC (stereo not given)	-5	8	-16	-1	0	-6
O=C(Nc1ccc(C2=NCCN2)cc1)c1ccc(C(=O)Nc2ccc(C3=NCCN3)cc2)c(Cl)c1	-3	-3	2	0	3	-3
O=C(COc1ccc(F)cc1)OCCN1CCOCC1	34*	11	-1	3	7	/
CCN(c1ccccc1)S(=O)(=O)c1ccc(OC)c(NC(=O)C2CCC2)c1	1	0	/	/	/	-6
COCCCNC(=O)c1cc2c(=O)n3cccc(C)c3nc2n(C(C)C)c1=N	3	i	57*	18	188*	-2
O=C(NCc1ccc(F)cc1)c1cc(S(=O)(=O)N2CCCCC2)ccc1Cl	79*	1	/	/	/	-5
Cc1ccccc1Cn1cc(NC(=O)c2cc3nc(-c4ccco4)cc(C(F)(F)F)n3n2)cn1	1	9	-86	-5	30*	-5
CC(C)C(=O)N1CCN(c2ccc(NC(=S)NC(=O)c3cc4ccccc4o3)cc2)CC1	3	-2	/	/	6	-6
CN1CCCN(C(c2ccccc2)c2ccc(Cl)cc2)CC1 (stereo not given)	29*	/	1	-2	5	-4
O=C(NNC(=O)c1csc(N2CCOCC2)n1)c1ccc(=O)[nH]c1	-2	-4	/	/	/	-5
